Measurements pooled from the literature.
Lines come from different studies, so protocols differ.
Effect on: enzyme activity
Mode: inhibitor
BMP2K: BMP-2-inducible protein kinase (BMP2K, Homo sapiens, UniProt Q9NSY1)
COQ8B: Atypical kinase COQ8B, mitochondrial (COQ8B, Homo sapiens, UniProt Q96D53)
murC: UDP-N-acetylmuramate--L-alanine ligase (murC, Escherichia coli K-12, UniProt P17952)
ACVR2B: Activin receptor type-2B (ACVR2B, Homo sapiens, UniProt Q13705)

NS(=O)(=O)c1ccc(CNc2nc(Nc3cccc(CN4CCOCC4)c3)ncc2C2CC2)cc1
remaining activity (BMP2K; radiometric; 1 µM): 68%

Cc1ccc(C(=O)Nc2ccc(CN3CCN(C)CC3)c(C(F)(F)F)c2)cc1C#Cc1cnc2cccnn12
remaining activity (COQ8B; 23.5 nM): 89%

O=[N+]([O-])c1cccc(COc2cccc(C=NNS(=O)(=O)c3ccc4ccccc4c3)c2)c1
remaining activity (murC; absorbance; 50 µM): 58%

Brc1cnc(Nc2cccc(CN3CCOCC3)c2)nc1NCCc1c[nH]cn1
remaining activity (BMP2K; radiometric; 1 µM): 1%

Nc1ncnc2occ(-c3ccc(NC(=O)Nc4cc(C(F)(F)F)ccc4F)cc3)c12
remaining activity (COQ8B; 20 µM): 24%

O=C(Nc1ccccc1C=NNS(=O)(=O)c1ccc2ccccc2c1)c1cc([N+](=O)[O-])cc([N+](=O)[O-])c1
remaining activity (murC; absorbance; 100 µM): 51%

Cc1nn(CC(F)(F)F)cc1Nc1nccc(NCc2ccc(S(N)(=O)=O)cc2)n1
remaining activity (BMP2K; radiometric; 1 µM): 86%

O=[N+]([O-])c1ccccc1S(=O)(=O)Oc1ccccc1C=NNS(=O)(=O)c1ccc2ccccc2c1
remaining activity (murC; absorbance; 50 µM): 55%

Cc1nn(CC(F)(F)F)cc1Nc1nccc(NCCc2cnc[nH]2)n1
remaining activity (BMP2K; radiometric; 1 µM): 104%

O=[N+]([O-])c1cccc(S(=O)(=O)Oc2ccccc2C=NNS(=O)(=O)c2ccc3ccccc3c2)c1
remaining activity (murC; absorbance; 50 µM): 65%

CC(C)(C)c1nc(-c2cccc(NS(=O)(=O)c3c(F)cccc3F)c2F)c(-c2ccnc(N)n2)s1
remaining activity (ACVR2B; radiometric; 1 µM): 46%

Cc1nn(CC(F)(F)F)cc1Nc1nccc(NCCCNC(=O)C2CCC2)n1
remaining activity (BMP2K; radiometric; 1 µM): 101%

COc1cc(Cl)c(C(=O)N[C@@H](CN[C@H]2CC[C@@H](N)CC2)Cc2ccc(C#N)cc2)cc1-c1ccc(CN[C@H](C)c2ccc(C)cc2)o1
remaining activity (MAPK/MAK/MRK overlapping kinase (MOK, Homo sapiens, UniProt Q9UQ07); 1 µM): 102%

CCCOc1ccc(OC)c(F)c1C(=O)c1ccc(C(=O)N[C@@H]2CNC[C@H]2NC(=O)c2ccc3[nH]ncc3c2)cc1
remaining activity (Rho-associated protein kinase 2 (ROCK2, Homo sapiens, UniProt O75116); 50 nM): 38%

O=[N+]([O-])c1ccc(S(=O)(=O)Oc2ccccc2C=NNS(=O)(=O)c2ccc3ccccc3c2)cc1
remaining activity (murC; absorbance; 100 µM): 75%

CC(C)(C)c1nc2c(s1)c1nc(N)ncc1c1ccc(NS(=O)(=O)c3c(F)cccc3F)c(F)c12
remaining activity (ACVR2B; radiometric; 1 µM): 88%
